In brackets after ≈: the same amount, converted by molar mass.
Legend:
[1] = test system: Enterococcus faecium; test: Minimum concentration required to prevent the growth of vancomycin resistant (VanA) Enterococcus faecium strain A1745; assay type: functional
In short: (§1)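 Agar dilution susceptibility testing per NCCLS guidelines against resistant clinical isolates, with nonresistant ATCC stock strains run as controls. Plates were read at 19–24 h of incubation. MIC reported in µg/mL.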

[2] = test system: Enterococcus faecium; test: Minimum concentration required to prevent the growth of nonresistant stock strain Enterococcus faecium 19434 from American Type Culture Collection (ATCC); assay type: functional
In short: (§2)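 Agar dilution susceptibility testing per NCCLS guidelines, covering clinical isolates (including resistant phenotypes) and nonresistant ATCC stock strains as controls. Plates read after 19–24 h of incubation. MIC reported in μg/mL.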

[3] = test system: Enterococcus faecium; test: Minimum concentration required to prevent the growth of vancomycin resistant (VanB) Enterococcus faecium strain A0803; assay type: functional; in short: as §1
[4] = test system: Enterococcus faecium; test: Minimum concentration required to prevent the growth of vancomycin resistant (VanB) Enterococcus faecium strain A1087; assay type: functional; in short: as §1
[5] = test system: Escherichia coli; test: Minimum concentration required to prevent the growth of cipro resistant (Cipro-R) Escherichia coli strain A3228; assay type: functional; in short: as §2
[6] = test system: Escherichia coli; test: Minimum concentration required to prevent the growth of cipro resistant (Cipro-R) Escherichia coli strain A3529; assay type: functional; in short: as §2
[7] = test system: Escherichia coli; test: Minimum concentration required to prevent the growth of cipro resistant (Cipro-R) Escherichia coli strain AA; assay type: functional; in short: as §2
[8] = test system: Escherichia coli; test: Minimum concentration required to prevent the growth of nonresistant stock Escherichia coli strain 25922 from American Type Culture Collection (ATCC); assay type: functional; conditions: ATCC25922; in short: as §2
[9] = test system: Enterococcus faecalis; test: Minimum concentration required to prevent the growth of vancomycin resistant (VanB) Enterococcus faecalis strain A1081; assay type: functional; in short: as §1
[10] = test system: Klebsiella oxytoca; test: Minimum concentration required to prevent the growth of cipro resistant (Cipro-I) Klebsiella oxytoca strain A3530; assay type: functional; in short: as §1
[11] = test system: Klebsiella pneumoniae; test: Minimum concentration required to prevent the growth of cipro resistant (Cipro-I) Klebsiella pneumoniae strain AM; assay type: functional; in short: as §1
[12] = test system: Listeria monocytogenes; test: Minimum concentration required to prevent the growth of Listeria monocytogenes strain A0182; assay type: functional; in short: as §2
[13] = test system: Listeria monocytogenes; test: Minimum concentration required to prevent the growth of Listeria monocytogenes strain A0183; assay type: functional; in short: as §2
[14] = test system: Pseudomonas aeruginosa; test: Minimum concentration required to prevent the growth of Pseudomonas aeruginosa strain 28215; assay type: functional; in short: as §2
[15] = test system: Staphylococcus epidermidis; test: Minimum concentration required to prevent the growth of multiply resistant Staphylococcus epidermidis (MRSE) and cipro resistant (Cipro-R) coag.-neg. Staph. A0247; assay type: functional; in short: as §1
[16] = test system: Staphylococcus epidermidis; test: Minimum concentration required to prevent the growth of multiply resistant Staphylococcus epidermidis (MRSE) and cipro resistant (Cipro-R) coag.-neg. Staph. A0248; assay type: functional; in short: as §1
[17] = test system: Staphylococcus epidermidis; test: Minimum concentration required to prevent the growth of multiply resistant Staphylococcus epidermidis (MRSE) coag.-neg. Staph. A0244; assay type: functional; in short: as §1
[18] = test system: Staphylococcus epidermidis; test: Minimum concentration required to prevent the growth of multiply resistant Staphylococcus epidermidis (MRSE) coag.-neg. Staph. A0245; assay type: functional; in short: as §1
[19] = test system: Staphylococcus aureus; test: Minimum concentration required to prevent the growth of multiply resistant (MRSA) Staphylococcus aureus strain A0170; assay type: functional; in short: as §1
[20] = test system: Staphylococcus aureus; test: Minimum concentration required to prevent the growth of multiply resistant (MRSA) Staphylococcus aureus strain A0171; assay type: functional; in short: as §1
[21] = test system: Staphylococcus aureus; test: Minimum concentration required to prevent the growth of multiply resistant (MRSA) and cipro resistant (Cipro-R) Staphylococcus aureus strain A2800; assay type: functional; in short: as §1
[22] = test system: Staphylococcus aureus; test: Minimum concentration required to prevent the growth of multiply resistant (MRSA) and cipro resistant (Cipro-R) Staphylococcus aureus strain A2043; assay type: functional; in short: as §1
[23] = test system: Pseudomonas aeruginosa; test: Minimum concentration required to prevent the growth of Pseudomonas aeruginosa strain 28245; assay type: functional; in short: as §2
[24] = test system: Enterococcus faecalis; test: Minimum concentration required to prevent the growth of high level gentamicin and beta- lactamase resistant (HLGR, BLA+) Enterococcus faecalis strain A0089; assay type: functional; in short: as §1
[25] = test system: Enterococcus faecalis; test: Minimum concentration required to prevent the growth of high level gentamicin and beta- lactamase resistant (HLGR, BLA+) Enterococcus faecalis strain A0090; assay type: functional; in short: as §1
[26] = test system: Enterococcus faecalis; test: Minimum concentration required to prevent the growth of nonresistant stock strain Enterococcus faecalis 51299 from American Type Culture Collection (ATCC); assay type: functional; in short: as §1
[27] = test system: Enterococcus faecalis; test: Minimum concentration required to prevent the growth of vancomycin resistant (VanA) Enterococcus faecalis strain A0401; assay type: functional; in short: as §1
[28] = test system: Enterococcus faecalis; test: Minimum concentration required to prevent the growth of vancomycin resistant (VanA) Enterococcus faecalis strain A0402; assay type: functional; in short: as §1
[29] = test system: Enterococcus faecalis; test: Minimum concentration required to prevent the growth of nonresistant stock strain Enterococcus faecalis 29212 from American Type Culture Collection (ATCC); assay type: functional; in short: as §1
[30] = test system: Enterococcus faecalis; test: Minimum concentration required to prevent the growth of vancomycin resistant (VanB) Enterococcus faecalis strain A1079; assay type: functional; in short: as §1
[31] = test system: Klebsiella oxytoca; test: Minimum concentration required to prevent the growth of cipro resistant (Cipro-R) Klebsiella oxytoca strain A3530
[32] = test system: Staphylococcus aureus; test: Minimum concentration required to prevent the growth of nonresistant stock strain Staphylococcus aureus 29213 from American Type Culture Collection (ATCC)
[33] = test system: Staphylococcus epidermidis; test: Minimum concentration required to prevent the growth of multiply resistant Staphylococcus epidermidis (MRSE) and cipro resistant (Cipro-R) coag.-neg. Staph. A0247
[34] = Enterococcus faecalis, read-out: MIC
[35] = Enterococcus faecium, read-out: MIC

| SMILES | MIC [1] [µg/mL] | MIC [2] [µg/mL] | MIC [3] [µg/mL] | MIC [5] [µg/mL] | MIC [6] [µg/mL] | MIC [7] [µg/mL] | MIC [8] [µg/mL] | MIC [9] [µg/mL] | MIC [11] [µg/mL] | MIC [12] [µg/mL] | MIC [13] [µg/mL] | MIC [14] [µg/mL] | MIC [16] [µg/mL] | MIC [17] [µg/mL] | MIC [18] [µg/mL] | MIC [19] [µg/mL] | MIC [20] [µg/mL] | MIC [21] [µg/mL] | MIC [22] [µg/mL] | MIC [23] [µg/mL] | also measured |
| --- | --- | --- | --- | --- | --- | --- | --- | --- | --- | --- | --- | --- | --- | --- | --- | --- | --- | --- | --- | --- | --- |
| O=C(O)c1cn(C2CC2)c2cc(N3CCN(C4OC(CO)C(O)C(O)C4O)CC3)c(F)cc2c1=O (stereo in doubt; form 3) | > 32 | 8 (≈ 16.2 µM) | 4 (≈ 8.11 µM) | > 32 | 32 (≈ 64.8 µM) | 8 (≈ 16.2 µM) | < 0.03 | 1 (≈ 2.03 µM) | 4 (≈ 8.11 µM) | 2 (≈ 4.05 µM) | 2 (≈ 4.05 µM) | 0.5 (≈ 1.01 µM) | > 32 | 1 (≈ 2.03 µM) | 0.5 (≈ 1.01 µM) | 0.5 (≈ 1.01 µM) | 0.5 (≈ 1.01 µM) | > 32 | > 32 | 4 (≈ 8.11 µM) | MIC [4]: 4 µg/mL (≈ 8.11 µM); MIC [10]: 8 µg/mL (≈ 16.2 µM); MIC [15]: > 32 µg/mL |
| O=C(O)c1cn(C2CC2)c2cc(N3CCN(CCO[C@@H]4O[C@@H](CO)[C@@H](O)[C@H](O)[C@@H]4O)CC3)c(F)cc2c1=O |  |  |  | > 32 | > 32 | > 32 | 2 (≈ 3.72 µM) |  | > 32 | > 32 | > 32 | 32 (≈ 59.5 µM) | > 32 | 32 (≈ 59.5 µM) | 16 (≈ 29.8 µM) | 4 (≈ 7.44 µM) | 8 (≈ 14.9 µM) | > 32 | > 32 | > 32 | MIC [24, 34]: > 32 µg/mL; MIC [25]: 32 µg/mL (≈ 59.5 µM); MIC [26, 34]: 16 µg/mL (≈ 29.8 µM); MIC [2, 35]: > 32 µg/mL; MIC [27, 34]: > 32 µg/mL; MIC [28, 34]: 32 µg/mL (≈ 59.5 µM); MIC [29]: 32 µg/mL (≈ 59.5 µM); MIC [30]: 32 µg/mL (≈ 59.5 µM); MIC [9, 34]: 16 µg/mL (≈ 29.8 µM); MIC [15]: > 32 µg/mL; MIC [31]: > 32 µg/mL; MIC [32]: 16 µg/mL (≈ 29.8 µM) |
| O=C(O)c1cn(C2CC2)c2cc(N3CCN(CCCO[C@@H]4O[C@@H](CO)[C@@H](O)[C@H](O)[C@@H]4O)CC3)c(F)cc2c1=O |  |  |  | > 32 | > 32 | > 32 | 0.12 (≈ 0.218 µM) |  | 16 (≈ 29 µM) | 8 (≈ 14.5 µM) | 8 (≈ 14.5 µM) | 4 (≈ 7.25 µM) | > 32 | 8 (≈ 14.5 µM) | 4 (≈ 7.25 µM) | 4 (≈ 7.25 µM) | 4 (≈ 7.25 µM) | > 32 | > 32 | 32 (≈ 58 µM) | MIC [24, 34]: 8 µg/mL (≈ 14.5 µM); MIC [25]: 4 µg/mL (≈ 7.25 µM); MIC [26, 34]: 8 µg/mL (≈ 14.5 µM); MIC [2, 35]: > 32 µg/mL; MIC [3, 35]: 16 µg/mL (≈ 29 µM); MIC [4, 35]: 32 µg/mL (≈ 58 µM); MIC [27, 34]: 8 µg/mL (≈ 14.5 µM); MIC [28, 34]: 8 µg/mL (≈ 14.5 µM); MIC [29]: 8 µg/mL (≈ 14.5 µM); MIC [30]: 8 µg/mL (≈ 14.5 µM); MIC [9, 34]: 4 µg/mL (≈ 7.25 µM); MIC [31]: > 32 µg/mL; MIC [32]: 4 µg/mL (≈ 7.25 µM); MIC [33]: > 32 µg/mL |
| O=C(O)c1cn(C2CC2)c2cc(N3CCN(C4OC(CO)C(O)C(O)C4O)CC3)c(F)cc2c1=O (stereo in doubt; form 2) | > 32 | 8 (≈ 16.2 µM) | 2 (≈ 4.05 µM) |  | 32 (≈ 64.8 µM) | 8 (≈ 16.2 µM) |  | 0.5 (≈ 1.01 µM) | 2 (≈ 4.05 µM) | 2 (≈ 4.05 µM) | 2 (≈ 4.05 µM) | 0.5 (≈ 1.01 µM) |  | 1 (≈ 2.03 µM) | 0.5 (≈ 1.01 µM) | 0.5 (≈ 1.01 µM) | 0.5 (≈ 1.01 µM) |  |  | 4 (≈ 8.11 µM) | MIC [24]: 1 µg/mL (≈ 2.03 µM); MIC [26]: 1 µg/mL (≈ 2.03 µM); MIC [27]: 2 µg/mL (≈ 4.05 µM); MIC [28]: 1 µg/mL (≈ 2.03 µM); MIC [10]: 8 µg/mL (≈ 16.2 µM) |
